The nature of series [1]: Alkylating activity of the compound relative to 1,3-bis-(2-chloroethyl)-1-nitrosourea. Format: physicochemical.
For series [2], the system named is L1210. Description: Cytotoxicity against mouse L1210 cells after 72 hrs by coulter counter analysis. Particulars: L1210, 72 h, read-out: ED50 (the source's name). Format: functional. The method, boiled down: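 Murine L1210 leukemia cells grown in suspension in Fischer's medium with 10% horse serum, 37 °C. Cells exposed to nitrosoureas for 72 h, then counted by Coulter counter, two independent samples in duplicate per concentration. ED50 (concentration inhibiting growth by 50%) estimated from dose-response curves pooled from at least three separate experiments.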

Series [3] is described as follows: Carbamoylating activity of the compound at 5 umol by liquid scintillation spectrometry in presence of [14C]-lysine relative to 1,3-bis-(2-chloroethyl)-1-nitrosourea. Format: physicochemical.

On to `Cc1cn([C@H]2C[C@H](O)[C@@H](CNC(=O)N(CCCl)N=O)O2)c(=O)[nH]c1=O`, for which the “fold change (FC)” value is 0.47 in series [1] and 1.6 in series [3]. The EC50 in series [2] amounted to 6.6 µM.
Consider `Cc1cn([C@H]2C[C@H](O)[C@@H](CN(N=O)C(=O)NCCCl)O2)c(=O)[nH]c1=O`, for which the “fold change (FC)” value in series [1] came to 0.06; in series [3], 1.6. Moreover, the EC50 in series [2] worked out at 4.2 µM.
As for `Cc1cn([C@H]2C[C@H](O)[C@@H](CNC(=O)N(C)N=O)O2)c(=O)[nH]c1=O`, the “fold change (FC)” value was determined as 0.05 in series [1] and 1 in series [3]. Further, the EC50 in series [2] amounted to 95 µM.
On to `Cc1cn([C@H]2C[C@H](NC(=O)N(CCCl)N=O)[C@@H](CO)O2)c(=O)[nH]c1=O`, for which the “fold change (FC)” value in series [1] turned out to be 2.1; in series [3], 0.9. The EC50 in series [2] came out at 1.5 µM.
In the case of `Cc1cn([C@H]2C[C@H](NC(=O)N(C)N=O)[C@@H](CO)O2)c(=O)[nH]c1=O`, the “fold change (FC)” value in series [1] was 0.05; in series [3], 0.9. For the same compound, the EC50 in series [2] turned out to be 1 µM.
In the case of `O=NN(CCCl)C(=O)NCCCl` [CARMUSTINE], the EC50 in series [2] was found to be 4 µM.

Source of the values: ChEMBL document CHEMBL3244340, “Antineoplastic agents. 1. Synthesis and antineoplastic activities of chloroethyl- and methylnitrosourea analogues of thymidine” (J Med Chem, 1978).
